Common to all, as to assay type: functional
One assay relates to IGROV-1. Put plainly: Cytotoxicity against human IGROV1 cells after 48 hrs by SRB assay. The note with it: IGROV-1, 48 h. In a few lines:
(§1)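 NCI 60-cell five-dose screen. Cells grown in RPMI 1640 with 5% FBS and 2 mM glutamine, plated at 5000–40,000 cells/well, and preincubated 24 h at 37 °C in 5% CO2. Time-zero plates fixed with TCA. Five serial dilutions of DMSO stock added, then 48 h exposure. TCA fixation, 0.4% SRB staining, absorbance read at 515 nm. GI50 from [(Ti−Tz)/(C−Tz)]×100 = 50.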
A general note: The SRB assay estimates cell density from bound dye.

Another assay deals with UACC-257. Kind of assay: Cytotoxicity against human UACC257 cells after 48 hrs by SRB assay. As to conditions: UACC-257, 48 h. The procedure, abridged: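 NCI 60-panel five-dose screen. Cells in RPMI 1640 with 5% FBS and 2 mM glutamine, plated at 5000–40,000 cells/well and preincubated 24 h at 37 °C under 5% CO2. Five 10-fold or half-log dilutions were added from a DMSO stock for 48 h. Cells were TCA-fixed (SR settled cells: 16% final), SRB-stained and read at 515 nm. GI50 was taken where (Ti−Tz)/(C−Tz)×100 = 50.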

In another assay the test system is NCI-H522. Kind of assay: Cytotoxicity against human NCI-H522 cells after 48 hrs by SRB assay. As to conditions: NCI-H522, 48 h. The procedure, abridged: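 Five-dose screen, 10-fold or ½-log dilutions, compound stock in DMSO. Cells were in RPMI 1640 with 5% FBS and 2 mM glutamine at 5000–40,000 cells/well, preincubated 24 h, 37 °C, 5% CO₂, with a time-zero plate TCA-fixed. After 48 h drug exposure, cells were TCA-fixed and stained with 0.4% SRB, read at 515 nm. GI50, TGI and LC50 were derived from time-zero, control and test absorbances.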

A further assay has as its system K562. Put plainly: Cytotoxicity against human K562 cells after 48 hrs by SRB assay. As to conditions: K562, 48 h. In a few lines: as §1
Setting [1] is: read-out: pLC50 (the source's name) (converted).

Take `CSC1=Nc2c(c(C)c(-c3ccccc3)n2CCCCl)C2=NC(=O)CN12`: the GI50 (in general, the concentration that inhibits growth by half) in the assay on IGROV-1 was 3.55 µM; with UACC-257, 12.6 µM; in the assay with NCI-H522, 3.89 µM; in the assay with K562 it was 5.75 µM. Also, the CC50 in the assay on IGROV-1 (setting [1]) is 95.5 µM; in the assay with UACC-257 (setting [1]), 64.6 µM; with NCI-H522 (setting [1]), 75.9 µM; with K562 (setting [1]), above 100 µM. Besides, the TGI with IGROV-1 (read-out: pTGI (converted)) was 21.4 µM; in the assay on UACC-257 (read-out: pTGI (converted)) it was 28.2 µM; in the assay with NCI-H522 (read-out: pTGI (converted)) it was 19.1 µM; with K562 (read-out: pTGI), above 100 µM.
